Compound activity: PubChem BioAssay, several laboratories
PostGolgi yeast: growth inhibition of a yeast mutant, post-Golgi transport screen; actives 0.9% (n = 98,000); post-Golgi transport phenotypic cell assay; inhibition, % at 10 µM; AID 739;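 further: yeast cells grown in 1536-well plates; yeast grown about 18 h at 30C before absorbance read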
E coli WT exp: blocks growth of wild type E. coli BW25113 | OD600 absorbance | growth inhibition, % at 100 µM | actives 0.15% (n = 98,000) | AID 710;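 active means growth inhibition above about 50% at one test dose, limit read from the data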;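 further: growth measured after 20 h incubation at 37 °C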
hDAT+cocaine: changed human dopamine transporter uptake under cocaine IC80; Q01959; LLC-PK1 hDAT cells, [14C]-dopamine uptake with cocaine IC80; actives deviate in either direction; B-score at 10 µM; actives 1.3% (n = 110,000); AID 449768;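 active means Z score or B-score, a plate-position-corrected score, falls beyond the plate's 99.7% confidence bounds, in either direction; inactive means both scores lie inside the 99.7% bounds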;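 further: scored against the spread of the other compound wells on the same plate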
D1 mod: allosterically modulates the human D1 dopamine receptor; actives 5.9% (n = 58,000); P21728; B-score at 10 µM; HEK293 D1, CRE-luciferase, dopamine EC30 potentiation; actives deviate in either direction;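 active means luminescence count or its row- and column-corrected plate score outside the 99.7% band of the plate's sample wells, on either side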
Target sequence (P21728 whole entry, looked up): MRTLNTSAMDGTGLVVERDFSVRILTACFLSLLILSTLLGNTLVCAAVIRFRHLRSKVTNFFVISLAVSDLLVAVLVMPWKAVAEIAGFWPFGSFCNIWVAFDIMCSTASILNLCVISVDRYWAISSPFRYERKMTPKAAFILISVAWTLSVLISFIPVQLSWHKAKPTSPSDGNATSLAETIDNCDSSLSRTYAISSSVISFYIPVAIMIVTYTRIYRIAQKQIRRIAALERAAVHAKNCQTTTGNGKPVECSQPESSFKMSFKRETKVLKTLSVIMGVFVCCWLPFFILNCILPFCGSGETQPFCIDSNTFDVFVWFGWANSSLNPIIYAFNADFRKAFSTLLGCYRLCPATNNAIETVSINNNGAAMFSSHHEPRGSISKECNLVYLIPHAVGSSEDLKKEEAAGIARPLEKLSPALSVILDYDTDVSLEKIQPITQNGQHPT
PostGolgi ctrl: growth of the yeast control strain, post-Golgi counter-screen | efflux-deficient yeast background strain, growth absorbance A615, 16 h | inhibition, % at 10 µM | actives 5% (n = 98,000) | AID 738
Ecoli tolC: E. coli tolC mutant growth inhibition; actives 2.2% (n = 65,000); E. coli BW25113 tolC mutant growth, OD615; AID 573; growth inhibition, % at 10 µM (by protocol);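 active means growth inhibition at or above a cutoff equal to the mean over every tested compound plus 3 SD, cut at about 60% in these data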;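 further: growth measured after 20 h incubation at 37 °C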
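Test system: E. coli BW25113 ΔtolC::kan bacteria; incubation: 37 °C, 20 h exposure; medium: LB broth supplemented with 50 µg/mL kanamycin; read-out basis: percent growth inhibition; signal: A615 absorbance measurement; compound: 10 µM final, single dose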
An asterisk follows results filed as active; . = not tested or not shown. Hits are enriched below; roughly 9.3% of the tested compounds scored in any of these assays. Unless noted, no stated cut-off is given here; in the data, active means inhibition above about 30%; inactive means the rest.

SMILES	PostGolgi yeast	E coli WT exp	hDAT+cocaine	D1 mod	PostGolgi ctrl	Ecoli tolC
Cc1nc(-c2ccc(NC(=O)C3CCCCC3)cc2)cs1	-7	-1	0.11	.	0	.
CCC1(C)N(O)C(C)(C)C(c2ccc(F)cc2)=[N+]1[O-] (configuration not stated)	.	.	-0.06	.	.	.
COc1ccc(N2CCCn3c2nc2c3c(=O)n(CCc3ccccc3)c(=O)n2C)cc1	.	.	-1.3	-2.8*	.	-15
COC(=O)c1ccccc1NS(=O)(=O)c1cn(C)c(=O)n(C)c1=O	-3	0	0.28	-0.083	7	-9
NCCCC[C@H]1CNC(=O)C(=O)N1CCC12CC3CC(CC(C3)C1)C2	.	.	0.18	.	.	.
c1ccc(-c2nc(-n3nc4ccccc4n3)nc3ccccc23)cc1	10	2	0.81	.	78*	.
COc1ccc(C(c2nnnn2Cc2ccc(F)cc2)N2CCN(c3ccccc3)CC2)cc1 (configuration not stated)	7	-23	0.14	0.023	37*	31
c1ccc(NCc2cccnc2)cc1	-1	8	0.99	.	-4	.
COc1ccc2[nH]c(-c3ccc(C)cc3)cc(=O)c2c1	.	.	0.67	.	.	.
COc1ccc(C(=O)Nc2nc(-c3cccs3)cs2)cc1	1	-3	-0.055	.	16	98*
COC(=O)c1ccc2c(=O)n(CCC3=CCCCC3)c(SCC(=O)N3CCCC3)nc2c1	.	.	.	0.58	.	-7
O=C(Nc1ccc(Cl)cc1)N1CCC(c2nc(-c3ccc(F)cc3)no2)CC1	-3	-1	-0.42	-0.96	28	72*
COc1ccc(-c2cc(N)n(S(=O)(=O)c3ccc(F)cc3)n2)cc1OC	-4	1	0.89	.	9	.
Cc1cccc(N2CCN(C(=O)Cn3cccc3)CC2)c1C	4	6	-0.85	-0.038	8	14
CCc1nc(N2CCN(Cc3ccc4c(c3)OCO4)CC2)c2oc3ccccc3c2n1	12	-24	0.87	.	15	.
O=c1c2cccnc2[nH]c(=S)n1CCCN1CCN(c2ccc(F)cc2)CC1	14	-13	0.039	.	42*	2
CC1CC(C)CN(c2ccc(-n3cnnn3)cc2[N+](=O)[O-])C1 (configuration not stated)	6	-7	-1.1	.	17	.
CCOc1ccccc1-n1c(SCC(=O)N(CC)CC)nnc1-c1ccccn1	-1	-1	-1.1	-0.45	40*	-15
COc1cccc(NC(=O)NCCCN2CCN(c3ccc(F)cc3)CC2)c1	9	14	0.029	-5.1*	2	1
Cc1ccc2[nH]c3c(N4CCc5ccccc5C4)ncnc3c2c1	-40	-10	1.4	.	43*	.
COc1ccc(S(=O)(=O)Nc2c(C)ccc3nsnc23)cc1OC	-11	8	-0.45	1.3	4	0
Cc1ccc(-c2nnc(SCC#CCOC(=O)c3cccs3)o2)cc1	-11	-9	0.74	.	36*	.
NS(=O)(=O)c1ccc(CCNC(=O)COC(=O)C2CCCN2C(=O)c2cccs2)cc1 (configuration not stated)	0	8	-1.1	-0.5	21	-8
CCN1C(=O)c2ccccc2S(=O)(=O)c2ccc(C(=O)NCc3cccnc3)cc21	-6	4	-0.21	-0.14	-4	-7
CCC1CCCCN1c1nc(-c2ccncc2)nc2ccccc12 (configuration not stated)	9	-14	-0.56	2.5	75*	-3
SMILES	PostGolgi yeast	E coli WT exp	hDAT+cocaine	D1 mod	PostGolgi ctrl	Ecoli tolC
O=C(Nc1cccc(F)c1)C1C2C=CC3(CN(CCCN4CCOCC4)C(=O)C13)O2 (configuration not stated)	-2	7	0.068	-0.5	-5	-8
COc1ccc(C2CC(O)(c3ccccc3)Oc3c(C)ccc(C)c32)cc1 (configuration not stated)	.	.	0.32	.	.	.
Cc1ccccc1Cn1nc(C)c(NC(=O)c2noc3c2CCCC3)c1C	7	1	-0.6	0.8	21	5
CCCCCNc1nc2ccccc2nc1NS(=O)(=O)c1cccs1	6	-1	0.096	.	24	.
O=C(Nc1cccc2ncccc12)c1ccc(-c2ccc(Br)cc2)o1	0	-13	1.1	.	11	.
CCCCOc1ccc(/C=N/NC(=O)c2csc(C)c2C)cc1	-2	-7	1	.	35*	.
CN(C(=O)Nc1ccc(Cl)cc1Cl)[C@H]1c2cc(Br)ccc2OC[C@H]1CO	6	-11	1.1	.	81*	.
C/C(=C\c1ccccc1)CN1CCN(c2ccccc2)CC1	4	1	-1.1	-0.68	8	10
Cc1c(C(=O)NC(C)C)sc2ncn(CC(=O)N3CCC(C)CC3)c(=O)c12	12	3	0.0068	.	1	.
C/C(CC1CC(COCCC(C)C)OC1=O)=N\NC(N)=S (configuration not stated)	-6	3	0.09	.	14	.
CCN(Cc1ccccc1)C(=O)CSc1nc(C)cc(C)c1C#N	10	-6	-0.03	-0.75	35*	29
O=C(CN1CCCC1)Nc1ccc(-c2nc3cc(NC(=O)CN4CCCC4)ccc3o2)cc1	-1	11	0.7	1.4	6	11
CCCCNC(=S)NNC(=O)c1ccco1	.	.	-1.2	.	.	.
NS(=O)(=O)c1ccc(CCNC2CC(=O)N(Cc3ccccc3)C2=O)cc1 (configuration not stated)	-3	-4	0.31	-0.026	32*	-13
O=C(c1ccc(F)cc1)C1CCN(C(=O)Nc2ccc(F)cc2)CC1	2	-2	0.93	.	12	.
CCCCCSc1nc2c(c(=O)[nH]c(=O)n2C)n1CC	.	.	0.19	9*	.	2
Cc1cc(C(=O)N2CCC(C(F)(F)F)n3nccc32)on1 (configuration not stated)	-4	-1	-2.9*	-0.0046	-8	-4
C=CCn1c(C)cc(C(=O)CSc2nc3ccccc3o2)c1C	-14	-5	-0.85	-1.4	52*	40
COc1ccccc1-n1c(SCC(=O)NC(C)(C)C)nc(O)cc1=O	2	-1	-0.1	-0.026	5	-7
O=C(CSc1nc(C2CC2)nc2ccccc12)N1c2ccccc2Sc2ccccc21	23	-17	.	.	18	.
Cc1ccc(CNC(=O)Cn2c(=O)oc3ccccc32)o1	1	2	0.65	0.35	40*	1
COc1ccc(-n2c(Cc3cccn3C)nnc2SCC(=O)Nc2ccc(C)c(Cl)c2)cc1	1	-18	1.3	-0.87	30	75*
CCC1SC2=NC(C)=C(C(=O)OC)C(c3ccc(C)cc3)N2C1=O (configuration not stated)	-13	0	0.31	-0.023	42*	3
c1ccc(C2=Nn3c(nnc3-c3n[nH]c4c3CCC4)SC2)cc1	10	3	0.33	-3.6*	3	24
O=c1c2cn[nH]c2[nH]c(=S)n1-c1ccccc1F	-2	-4	0.65	-2.3	2	-10
CC[C@@H](C)C(N)c1cn([C@@H](CCC(=O)O)C(=O)N2CCNCC2)nn1 (some centres not stated)	.	.	-0.44	.	.	.
CCC1Oc2ccc(C)cc2N(CC(=O)NCCN2CCCCCC2)C1=O (configuration not stated)	0	10	-0.011	0.3	1	-6
Cn1c(=O)n(CCc2ccccc2)c(=O)c2c1nc1n2CCCN1CCc1ccccc1	6	-26	0.53	-1.1	37*	76*
O=C(NC1CCCCC1)C(c1cccs1)N(C(=O)Cc1c[nH]c2ccccc12)c1ccc(F)cc1 (configuration not stated)	-6	-13	0.4	.	48*	.
CC(C)CNC(=O)c1ccc(COc2ccc(Cl)cc2Cl)o1	-9	13	0.97	.	32*	.
